Data published in ChEMBL document CHEMBL1154110, “Identification, structure-activity relationships and molecular modeling of potent triamine and piperazine opioid ligands” (Bioorg Med Chem, 2009).
pIC50: −log10 of the molar value.

Experiments:
Mu-type opioid receptor = Mu-type opioid receptor (Rattus norvegicus, UniProt P33535); experiment: Displacement of [3H]DAMGO from mu opioid receptor in rat brain by liquid scintillation counting; assay type: tissue-based
[1] = molecular target: Kappa-type opioid receptor (Cavia porcellus, UniProt P41144); experiment: Displacement of [3H]U69593 from guinea pig kappa opioid receptor by liquid scintillation counting
Chain of Kappa-type opioid receptor (P41144 whole entry): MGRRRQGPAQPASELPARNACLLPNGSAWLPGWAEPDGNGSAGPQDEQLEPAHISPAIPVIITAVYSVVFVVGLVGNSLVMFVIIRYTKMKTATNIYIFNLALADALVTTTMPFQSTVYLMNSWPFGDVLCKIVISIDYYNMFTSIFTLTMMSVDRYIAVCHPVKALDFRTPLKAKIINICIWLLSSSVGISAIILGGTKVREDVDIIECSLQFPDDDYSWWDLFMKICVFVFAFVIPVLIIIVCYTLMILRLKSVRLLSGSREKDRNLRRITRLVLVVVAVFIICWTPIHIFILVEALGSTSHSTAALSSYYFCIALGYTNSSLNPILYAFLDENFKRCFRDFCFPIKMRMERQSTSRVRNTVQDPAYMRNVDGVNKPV
Summary of the method: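 Receptor membrane suspension incubated with 3 nM [3H]U69,593 as the tritiated competitor. Unlabeled U50,488 served as the kappa standard: it generated a standard curve on every plate and defined nonspecific binding. IC50 values came from dose-response testing.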

[2] = molecular target: Delta-type opioid receptor (Rattus norvegicus, UniProt P33533); experiment: Displacement of [3H]DSLET from delta opioid receptor in rat brain by liquid scintillation counting; assay type: tissue-based
Chain of Delta-type opioid receptor (P33533 whole entry): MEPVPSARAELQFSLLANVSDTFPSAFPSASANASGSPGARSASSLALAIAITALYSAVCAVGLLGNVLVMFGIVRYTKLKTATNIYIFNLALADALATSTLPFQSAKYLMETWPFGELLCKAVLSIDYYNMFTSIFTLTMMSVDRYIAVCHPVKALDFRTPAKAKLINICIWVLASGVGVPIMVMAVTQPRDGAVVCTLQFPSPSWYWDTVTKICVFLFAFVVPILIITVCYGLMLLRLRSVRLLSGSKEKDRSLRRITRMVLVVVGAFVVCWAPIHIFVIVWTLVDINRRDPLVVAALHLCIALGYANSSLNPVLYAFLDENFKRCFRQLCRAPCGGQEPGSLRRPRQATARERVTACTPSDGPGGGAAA

Chain of Mu-type opioid receptor (P33535 whole entry): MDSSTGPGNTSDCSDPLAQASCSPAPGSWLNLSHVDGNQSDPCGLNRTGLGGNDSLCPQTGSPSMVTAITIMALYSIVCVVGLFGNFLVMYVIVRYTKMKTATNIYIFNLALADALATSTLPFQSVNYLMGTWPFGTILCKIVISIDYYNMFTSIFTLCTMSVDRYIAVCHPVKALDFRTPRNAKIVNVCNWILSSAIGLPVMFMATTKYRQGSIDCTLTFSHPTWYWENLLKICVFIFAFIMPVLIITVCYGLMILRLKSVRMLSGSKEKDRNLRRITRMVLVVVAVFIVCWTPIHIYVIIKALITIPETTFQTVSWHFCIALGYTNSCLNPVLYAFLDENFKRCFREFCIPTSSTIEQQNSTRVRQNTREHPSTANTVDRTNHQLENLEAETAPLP

SMILES | pIC50 (Mu-type opioid receptor) | pIC50 [1] | pIC50 [2]
CNC[C@@H](Cc1ccc(O)cc1)N1CCN(CC2CCCCCC2)[C@@H](C(C)C)C1 | < 6.00 | < 6.00 | < 5.00
CNC[C@H](Cc1ccc(O)cc1)NC[C@H](Cc1ccc(O)cc1)NCC1CCC(C)CC1 (stereo partly specified) | 6.50 | 6.99 | < 5.00
CCCC[C@H](CNCc1ccccc1)N1CCN(CC(C)C)[C@H](Cc2ccc(O)cc2)C1 | < 6.00 | 6.99 | < 5.00
CNC[C@H](Cc1ccc(O)cc1)N1CCN(CCC2CC3CCC2C3)CC1 (stereo partly specified) | 6.78 | 6.43 | 5.71
CCC[C@H](CNC)NC[C@@H](CCC)NCCC1CCCC1 | < 6.00 | 6.99 | < 5.00
CC[C@H](C)[C@@H](CNC)N1CCN(CCCC2CCCCC2)[C@H](C(C)C)C1 | < 6.00 | 7.24 | < 5.00
CNC[C@@H](Cc1ccc(O)cc1)N1CCN(CCC2CC3CCC2C3)[C@@H](C(C)C)C1 (stereo partly specified) | < 6.00 | < 6.00 | < 5.00
CC(C)[C@@H]1CN([C@@H](CNCc2ccccc2)C(C)C)CCN1CCC1CCCC1 | < 6.00 | < 6.00 | < 5.00
CCC[C@H](CN[C@H](CNC)Cc1ccc(O)cc1)NCC1CCC(C)CC1 (stereo partly specified) | < 6.00 | 7.85 | < 5.00
CCC[C@H](CNC)NC[C@@H](CCC)NCCC1CC2CCC1C2 (stereo partly specified) | < 6.00 | < 6.00 | < 5.00
CCC[C@H](CN[C@H](CNC)Cc1ccc(O)cc1)NCCC12CC3CC(CC(C3)C1)C2 | 6.28 | 7.43 | < 5.00
CCC[C@H](CNC)NC[C@H](Cc1ccc(O)cc1)NCCC1CCCC1 | 6.62 | 6.12 | < 5.00
CCC[C@H](CNC)NC[C@@H](CCC)NCC1CCC(C)CC1 (stereo partly specified) | < 6.00 | < 6.00 | < 5.00
CC(C)[C@@H]1CN([C@@H](CNCc2ccccc2)C(C)C)CCN1CCC1CC2CCC1C2 (stereo partly specified) | < 6.00 | < 6.00 | < 5.00
CCCC[C@H](CNCc1ccccc1)N1CCN(CC2CCCCCC2)[C@H](Cc2ccc(O)cc2)C1 | < 6.00 | 6.79 | < 5.00
CNC[C@@H](Cc1ccc(O)cc1)N1CCN(CCc2cccc(C)c2)[C@@H](C(C)C)C1 | < 6.00 | < 6.00 | < 5.00
CNC[C@@H](Cc1ccc(O)cc1)N1CCN(CCCC(C)C)CC1 | 6.33 | < 6.00 | < 5.00
CC(C)[C@H](CNCc1ccccc1)N1CCN(CCC2CC3CCC2C3)[C@@H](Cc2ccccc2)C1 (stereo partly specified) | < 6.00 | < 6.00 | < 5.00
CCC[C@H](CN[C@H](CNC)Cc1ccc(O)cc1)NCCC1CC2CCC1C2 (stereo partly specified) | 6.76 | 7.77 | 5.68
CNC[C@@H](Cc1ccc(O)cc1)N1CCN(CC2CCCCCC2)CC1 | 7.05 | 6.65 | < 5.00
CC(C)CCN1CCN([C@@H](CNCc2ccccc2)C(C)C)C[C@H]1C(C)C | < 6.00 | < 6.00 | < 5.00

SMILES | pIC50 (Mu-type opioid receptor) | pIC50 [1] | pIC50 [2]
CNC[C@H](Cc1ccc(O)cc1)NC[C@H](Cc1ccc(O)cc1)NCCC1CC2CCC1C2 (stereo partly specified) | 6.57 | 6.34 | < 5.00
CCC[C@H](CNC)NC[C@H](Cc1ccc(O)cc1)NCC1CCC(C)CC1 (stereo partly specified) | 6.65 | 5.76 | < 5.00
CNC[C@H](Cc1ccc(O)cc1)N1CCN(CC2CCCCCC2)CC1 | 6.82 | 7.03 | < 5.00
CCC[C@H](CNC)NC[C@@H](CCC)NCCC12CC3CC(CC(C3)C1)C2 | < 6.00 | < 6.00 | < 5.00
CCC[C@H](CN[C@H](CNC)Cc1ccc(O)cc1)NCCC1CCCC1 | 6.19 | 7.01 | < 5.00
CCC(C)[C@@H](CNC)N1CCN(CCC23CC4CC(CC(C4)C2)C3)[C@H](C(C)C)C1 (stereo partly specified) | < 6.00 | 6.92 | < 5.00
CNC[C@H](Cc1ccc(O)cc1)N1CCN(CCc2cccc(C)c2)[C@@H](C(C)C)C1 | 6.69 | < 6.00 | < 5.00
CC[C@H](C)[C@@H](CNC)N1CCN(CCC2CC3CCC2C3)[C@H](C(C)C)C1 (stereo partly specified) | < 6.00 | < 6.00 | < 5.00
CNC[C@@H](Cc1ccc(O)cc1)N1CCN(CCCC(C)C)[C@@H](C(C)C)C1 | < 6.00 | < 6.00 | < 5.00
CNC[C@@H](Cc1ccc(O)cc1)N1CCN(CCCC2CCCCC2)[C@H](C(C)C)C1 | 6.04 | 6.18 | < 5.00
CNC[C@H](Cc1ccc(O)cc1)N1CCN(CCC2CC3CCC2C3)[C@@H](C(C)C)C1 (stereo partly specified) | 6.65 | 6.43 | < 5.00
CCC[C@H](CNC)NC[C@@H](CCC)NCC1CCCCCC1 | < 6.00 | < 6.00 | < 5.00
CC(C)(C)CCN1CCN([C@@H](CNCc2ccccc2)Cc2ccc(O)cc2)C[C@@H]1Cc1ccc(O)cc1 | < 6.00 | 6.41 | 5.34
CC(C)[C@@H]1CN([C@@H](CNCc2ccccc2)C(C)C)CCN1CCc1ccccc1 | < 6.00 | < 6.00 | < 5.00
CNC[C@@H](Cc1ccc(O)cc1)N1CCN(CCC2CC3CCC2C3)CC1 (stereo partly specified) | 7.04 | 6.32 | < 5.00
CC(C)[C@H](CNCc1ccccc1)N1CCN(CCC2CCCC2)[C@@H](Cc2ccccc2)C1 | < 6.00 | < 6.00 | < 5.00
CCC[C@H](CNC)NC[C@H](Cc1ccc(O)cc1)NCCC1CC2CCC1C2 (stereo partly specified) | 6.75 | 6.48 | < 5.00
CNC[C@@H](Cc1ccc(O)cc1)N1CCN(CCC2CC3CCC2C3)[C@H](C(C)C)C1 (stereo partly specified) | 6.47 | 6.64 | < 5.00
CCC[C@H](CNC)NC[C@H](Cc1ccc(O)cc1)NCC1CCCCCC1 | 6.97 | 6.36 | < 5.00
CNC[C@H](Cc1ccc(O)cc1)NC[C@H](Cc1ccc(O)cc1)NCC1CCCCCC1 | 7.27 | 7.66 | < 5.00
CNC[C@H](Cc1ccc(O)cc1)NC[C@H](Cc1ccc(O)cc1)NCCC1CCCC1 | 6.77 | 6.73 | 5.54
